Results reported in ChEMBL document CHEMBL2311397, “Design and synthesis of cyclopropylamide analogues of combretastatin-A4 as novel microtubule-stabilizing agents” (J Med Chem, 2013).
Activity calls are given as the source filed them. No cut-off for these calls is given here.

Legend:
A549 [1] = assay: Antimitotic activity against human A549 cells assessed as cell mitotic arrest at 5 uM after 22 hrs by DAPI/FITC staining-based laser fluorescence confocal microscopic analysis (reference value: 1.1 %); format: functional
A549 [2] = assay: Cell cycle arrest in human A549 cells assessed as accumulation at G2/M phase at 10 uM after 24 hrs by propidium iodide staining-based flow cytometry (reference value: 2.78 %); format: functional
A549 [3] = assay: Cell cycle arrest in human A549 cells assessed as accumulation at G2/M phase at 5 uM after 24 hrs by propidium iodide staining-based flow cytometry (reference value: 2.78 %); format: functional
A549 [4] = assay: Cell cycle arrest in human A549 cells assessed as accumulation at S phase at 10 uM after 24 hrs by propidium iodide staining-based flow cytometry (reference value: 9.12 %); format: functional
A549 [5] = assay: Cell cycle arrest in human A549 cells assessed as accumulation at S phase at 5 uM after 24 hrs by propidium iodide staining-based flow cytometry (reference value: 9.12 %); format: functional
A549 [6] = assay: Cell cycle arrest in human A549 cells assessed as accumulation at G1 phase at 10 uM after 24 hrs by propidium iodide staining-based flow cytometry (reference value: 87.56 %); format: functional
A549 [7] = assay: Cell cycle arrest in human A549 cells assessed as accumulation at G1 phase at 5 uM after 24 hrs by propidium iodide staining-based flow cytometry (reference value: 87.56 %); format: functional
A549 [8] = assay: Cell cycle arrest in human A549 cells assessed as accumulation at G1 phase at 0.1 uM after 24 hrs by propidium iodide staining-based flow cytometry (reference value: 87.56 %); format: functional
Tubulin (Homo sapiens) = Tubulin (Homo sapiens) (UniProt P68371+Q9H4B7+P0DPH7+P68366+Q13509+Q71U36+P04350+Q3ZCM7+P07437+P68363+Q9BQE3+Q6PEY2+Q13885+Q9BVA1+Q9BUF5); assay: (§1) Activation of tubulin (unknown origin) polymerization; format: protein-complex assay
Procedure, shortened: (§2)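 Purified brain tubulin (kit), final 3.0 mg/mL, in 80.0 mM PIPES sesquisodium pH 6.9, 2.0 mM MgCl2, 0.5 mM EGTA, 1 mM GTP, 10.2% glycerol; components prewarmed to 37 °C, reaction started by adding tubulin. A340 read each minute for 1 h. Single-point % stimulation used 10 μM compound; EC50 from 3.75, 7.5, 15, 30, 60 μM.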

Tubulin = assay: as §1; format: protein-complex assay, Homo sapiens; procedure, shortened: as §2
HeLa [9] = assay: Resistance index, ratio of IC50 for paclitaxel-resistant human HeLa cells to IC50 for paclitaxel-sensitive human HeLa cells; format: functional
Procedure, shortened: (§3)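 Log-phase cells (40000–50000 cells/mL) grown in DMEM with 10% fetal calf serum (5% CO2, 37 °C) and exposed 48 h to five concentrations, 3–5 replicates. Read-out was MTT with absorbance at 570 nm; IC50 reported as mean ± SD of three independent experiments. Resistant A549 and HeLa sublines were made by stepwise paclitaxel selection; resistance index = IC50(resistant)/IC50(sensitive).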

SW480 = assay: Cytotoxicity against human SW480 cells after 48 hrs by MTT assay; format: functional, cell-based; conditions: Homo sapiens, SW480, 48 h; procedure, shortened: as §3
HeLa [10] = assay: Cytotoxicity against human HeLa cells after 48 hrs by MTT assay; format: functional, cell-based; conditions: Homo sapiens, HeLa, 48 h; procedure, shortened: as §3
A549 [11] = assay: Induction of apoptosis in human A549 cells assessed as viable cells at 10 uM after 24 hrs by annexin V-FITC/propidium iodide staining-based flow cytometry (reference value: 94.08%); format: functional; conditions: A549, 24 h, read-out: Activity
A549 [12] = assay: Induction of apoptosis in human A549 cells assessed as late apoptotic cells at 5 uM after 24 hrs by annexin V-FITC/propidium iodide staining-based flow cytometry (reference value: 1.02%); format: functional
A549 [13] = assay: Induction of apoptosis in human A549 cells assessed as necrotic cells at 10 uM after 24 hrs by annexin V-FITC/propidium iodide staining-based flow cytometry (reference value: 2.76%); format: functional
A549 [14] = assay: Induction of apoptosis in human A549 cells early apoptotic cells at 10 uM after 24 hrs by annexin V-FITC/propidium iodide staining-based flow cytometry (reference value: 0.73 %); format: functional
A549 [15] = assay: Induction of apoptosis in human A549 cells early apoptotic cells at 5 uM after 24 hrs by annexin V-FITC/propidium iodide staining-based flow cytometry (reference value: 0.73 %); format: functional
A549 [16] = assay: Effect on chromosomal alteration in human A549 cells at 10 uM after 22 hrs by DAPI/FITC staining-based laser fluorescence confocal microscopic analysis; format: functional, cell-based
Procedure, shortened: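 Confocal imaging of A549 cells exposed for 22 h to compound or vehicle (0.2% DMSO final), added at 70% confluency after overnight growth. Fixation followed by 0.5% Triton X-100 permeabilization and 10% goat serum blocking; tubulin stained with FITC anti-α-tubulin (1:100, 2 h, 37 °C), nuclei counterstained with DAPI. Wide-field images taken at 10–15 random slide locations.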

A549 [17] = assay: Effect on chromosomal alteration in human A549 cells at 10 uM after 22 hrs by DAPI/FITC staining-based laser fluorescence confocal microscopic analysis

COc1cc([C@@H]2C[C@]2(CO)C(=O)Nc2ccccc2Cl)cc(OC)c1OC was tested. Which Activity (A549 [1]) did it give?
Its Activity is 53.1%.

And the Activity (A549 [2])?
The Activity was 79.92%.

What about the Activity (A549 [3]) of the same compound?
The Activity was 60.85%.

And the Activity (A549 [4])?
Its Activity is 10.29%.

What about the Activity (A549 [5]) of the same compound?
Its Activity is 10.81%.

What about the Activity (A549 [6]) of the same compound?
The Activity was 9.85%.

And the Activity (A549 [7])?
Its Activity is 28.62%.

What about the Activity (A549 [8]) of the same compound?
The Activity was 78.7%.

And the Activity (Tubulin (Homo sapiens))?
Its Activity is “Dose-dependent effect”.

And the EC50 (Tubulin)?
The EC50 was 19.7 µM.

And the “Ratio IC50” value (HeLa [9])?
The value was 1.3.

And the IC50 (SW480)?
Its IC50 is 13.2 µM.

And the IC50 (HeLa [10])?
Its IC50 is 8.1 µM.

What about the viability at 10 µM (A549 [11]) of the same compound?
The viability at 10 µM was 40.9%.

What about the Activity (A549 [12]) of the same compound?
Its Activity is 1.36%.

What about the Activity (A549 [13]) of the same compound?
Its Activity is 0.83%.

And the Activity (A549 [14])?
The Activity was 55.23%.

What about the Activity (A549 [15]) of the same compound?
Its Activity is 37.4%.

And the Activity (A549 [16])?
The Activity was “Active”.

What about the Activity (A549 [17]) of the same compound?
The Activity was “Active”.
